Test results taken from ChEMBL document CHEMBL5107938, “Synthesis and biological evaluation of selective phosphonate-bearing 1,2,3-triazole-linked sialyltransferase inhibitors” (RSC Med Chem, 2021).
pKi: −log10 of the molar value.

What was measured:
[1] = biological target: T1, Beta-galactoside alpha-2,6-sialyltransferase 1 (Homo sapiens, UniProt P15907); test: Inhibition of recombinant human ST6Gal I incubated for 1 hrs in the presence of CMP-Neu5Ac as donor and LacNAc as acceptor by luminescence based CMP-Glo assay
T1 sequence (P15907 whole entry): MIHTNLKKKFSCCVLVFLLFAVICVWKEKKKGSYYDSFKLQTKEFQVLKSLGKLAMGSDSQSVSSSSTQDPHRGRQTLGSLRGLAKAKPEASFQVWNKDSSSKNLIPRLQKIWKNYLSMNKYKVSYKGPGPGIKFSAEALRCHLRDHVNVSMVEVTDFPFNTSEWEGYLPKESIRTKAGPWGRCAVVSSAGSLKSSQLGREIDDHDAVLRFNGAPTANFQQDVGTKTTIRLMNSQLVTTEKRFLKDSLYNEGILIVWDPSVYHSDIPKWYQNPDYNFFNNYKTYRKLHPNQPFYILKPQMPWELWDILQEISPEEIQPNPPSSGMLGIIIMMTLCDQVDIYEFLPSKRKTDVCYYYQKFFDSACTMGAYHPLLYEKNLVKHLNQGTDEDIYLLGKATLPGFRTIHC
Method in brief: (§1)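 For hST6Gal I, the Km for CMP-Neu5Ac was determined with acceptor held at 1 mM. Ki was determined only for agents exceeding 50% inhibition at 10 μM in the screen (1 mM acceptor, 100 μM donor). Read-out was luciferase-coupled luminescence of released CMP after a single-hour incubation.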

[2] = biological target: T2, Beta-galactoside alpha-2,6-sialyltransferase 1 (Homo sapiens) (UniProt P15907); test: Inhibition of recombinant human ST6Gal I at 10 uM incubated for 1 hrs in the presence of CMP-Neu5Ac as donor and LacNAc as acceptor by luminescence based CMP-Glo assay relative to control
T2 sequence (whole entry): T1 sequence (P15907 whole entry)
Method in brief: (§2)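 Human enzyme reaction with 1 mM acceptor and 100 μM CMP-Neu5Ac donor. Test agent at 10 or 100 μM, incubated for a single hour. CMP formed as by-product was converted in a luciferase reaction, and luminescence, linear with CMP concentration, was read. Percent inhibition was calculated against control.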

[3] = biological target: T2, Beta-galactoside alpha-2,6-sialyltransferase 1 (Homo sapiens); test: Ratio of Km for Substrate activity at recombinant human ST6Gal I to Ki for inhibition of recombinant human ST6Gal I at 10 uM incubated for 1 hrs in the presence of CMP-Neu5Ac as donor and LacNAc as acceptor; method in brief: as §1
[4] = biological target: T3, CMP-N-acetylneuraminate-beta-galactosamide-alpha-2,3-sialyltransferase 1 (Homo sapiens) (UniProt Q11201); test: Inhibition of recombinant human ST3Gal I at 100 uM incubated for 1 hrs in the presence of CMP-Neu5Ac as donor and Gal-beta1,3-GalNAc as acceptor by luminescence based CMP-Glo assay relative to control; method in brief: as §2
T3 sequence (whole entry): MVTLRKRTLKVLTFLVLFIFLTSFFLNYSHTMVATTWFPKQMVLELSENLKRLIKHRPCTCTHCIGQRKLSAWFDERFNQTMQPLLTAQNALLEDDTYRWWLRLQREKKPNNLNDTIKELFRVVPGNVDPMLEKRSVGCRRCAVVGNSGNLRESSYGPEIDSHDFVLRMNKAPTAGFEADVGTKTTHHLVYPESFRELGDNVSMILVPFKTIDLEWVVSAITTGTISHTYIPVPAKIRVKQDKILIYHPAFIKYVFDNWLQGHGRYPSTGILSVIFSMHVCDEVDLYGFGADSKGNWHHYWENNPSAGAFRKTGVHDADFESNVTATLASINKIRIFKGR

[5] = biological target: T2, Beta-galactoside alpha-2,6-sialyltransferase 1 (Homo sapiens); test: Inhibition of recombinant human ST6Gal I at 100 uM incubated for 1 hrs in the presence of CMP-Neu5Ac as donor and LacNAc as acceptor by luminescence based CMP-Glo assay relative to control; method in brief: as §2

SMILES	inhibition [2] [%]	inhibition [4] [%]	also measured
O=c1ccn([C@@H]2O[C@H](COCc3cn(C(c4cccc(OC(F)(F)C(F)F)c4)P(=O)(O)O)nn3)[C@@H](O)[C@H]2O)c(=O)[nH]1 (single isomer, unassigned) [listing 1 of 2 here]	–	–	pKi [1]: 5.17
O=c1ccn([C@@H]2O[C@H](COCc3cn(C(c4csc5ccccc45)P(=O)(O)O)nn3)[C@@H](O)[C@H]2O)c(=O)[nH]1 (stereo in doubt; 13g-(s))	25	–	–
O=c1ccn([C@@H]2O[C@H](COCc3cn(C(c4cccc(C(F)(F)F)c4)P(=O)(O)O)nn3)[C@@H](O)[C@H]2O)c(=O)[nH]1 (single isomer, unassigned; form 2)	39	–	–
O=c1ccn([C@@H]2O[C@H](COCc3cn(C(c4cccc(OC5CCCC5)c4)P(=O)(O)O)nn3)[C@@H](O)[C@H]2O)c(=O)[nH]1 (single isomer, unassigned)	41	–	–
O=c1ccn([C@@H]2O[C@H](COCc3cn(C(c4csc5ccccc45)P(=O)(O)O)nn3)[C@@H](O)[C@H]2O)c(=O)[nH]1 (stereo in doubt; 13g-(l))	21	–	–
O=c1ccn([C@@H]2O[C@H](COCc3cn(C(c4cccc(OC(F)(F)C(F)F)c4)P(=O)(O)O)nn3)[C@@H](O)[C@H]2O)c(=O)[nH]1 (stereo in doubt; 13f-(l)) [listing 1 of 2 here]	78	39	Ratio [3]: 11
O=c1ccn([C@@H]2O[C@H](COCc3cn(C(c4ccc(F)c(Oc5ccccc5)c4)P(=O)(O)O)nn3)[C@@H](O)[C@H]2O)c(=O)[nH]1 (stereo in doubt; 13c-(l)) [listing 1 of 2 here]	–	–	pKi [1]: 4.47
O=c1ccn([C@@H]2O[C@H](COCc3cn(C(c4cccc(OC(F)(F)C(F)F)c4)P(=O)(O)O)nn3)[C@@H](O)[C@H]2O)c(=O)[nH]1 (stereo in doubt; 13f-(l)) [listing 2 of 2 here]	–	–	pKi [1]: 5.47
O=c1ccn([C@@H]2O[C@H](Cn3cc(C(O)c4cccc(Oc5ccccc5)c4)nn3)[C@@H](O)[C@H]2O)c(=O)[nH]1 (some centres undefined)	–	43	inhibition [5]: 84%
O=c1ccn([C@@H]2O[C@H](COCc3cn(C(c4cccc(Oc5ccccc5)c4)P(=O)(O)O)nn3)[C@@H](O)[C@H]2O)c(=O)[nH]1 (stereo in doubt; 13a-(s)) [listing 1 of 2 here]	62	28	Ratio [3]: 1
O=c1ccn([C@@H]2O[C@H](COCc3cn(C(c4cccc(C(F)(F)F)c4)P(=O)(O)O)nn3)[C@@H](O)[C@H]2O)c(=O)[nH]1 (single isomer, unassigned; form 1)	23	–	–
O=c1ccn([C@@H]2O[C@H](COCc3cn(C(c4cccc(Oc5ccccc5)c4)P(=O)(O)O)nn3)[C@@H](O)[C@H]2O)c(=O)[nH]1 (stereo in doubt; 13a-(s)) [listing 2 of 2 here]	–	–	pKi [1]: 4.40
O=c1ccn([C@@H]2O[C@H](COCc3cn(C(c4cccc(OC(F)(F)C(F)F)c4)P(=O)(O)O)nn3)[C@@H](O)[C@H]2O)c(=O)[nH]1 (single isomer, unassigned) [listing 2 of 2 here]	65	49	Ratio [3]: 5.6
O=c1ccn([C@@H]2O[C@H](COCc3cn(C(c4ccc(F)c(Oc5ccccc5)c4)P(=O)(O)O)nn3)[C@@H](O)[C@H]2O)c(=O)[nH]1 (stereo in doubt; 13c-(l)) [listing 2 of 2 here]	59	9	Ratio [3]: 1.1
O=c1ccn([C@@H]2O[C@H](COCc3cn(C(c4cccc(Oc5ccccc5)c4)P(=O)(O)O)nn3)[C@@H](O)[C@H]2O)c(=O)[nH]1 (stereo in doubt; 13a-(l)) [listing 1 of 2 here]	–	–	pKi [1]: 4.30
O=c1ccn([C@@H]2O[C@H](COCc3cn(C(c4cccc(OC5CCCC5)c4)P(=O)(O)O)nn3)[C@@H](O)[C@H]2O)c(=O)[nH]1 (stereo in doubt; 13b-(l))	10	–	–
O=c1ccn([C@@H]2O[C@H](COCc3cn(C(c4cccc(Oc5ccccc5)c4)P(=O)(O)O)nn3)[C@@H](O)[C@H]2O)c(=O)[nH]1 (stereo in doubt; 13a-(l)) [listing 2 of 2 here]	26	2	Ratio [3]: 0.7
O=c1ccn([C@@H]2O[C@H](COCc3cn(C(c4ccc(F)c(Oc5ccccc5)c4)P(=O)(O)O)nn3)[C@@H](O)[C@H]2O)c(=O)[nH]1 (stereo in doubt; 13c-(s)) [listing 1 of 2 here]	–	–	pKi [1]: 5.22
O=c1ccn([C@@H]2O[C@H](COCc3cn(C(c4ccc(F)cc4)P(=O)(O)O)nn3)[C@@H](O)[C@H]2O)c(=O)[nH]1 (stereo in doubt; 13d-(l))	45	–	–
O=c1ccn([C@@H]2O[C@H](COCc3cn(C(c4ccc(F)c(Oc5ccccc5)c4)P(=O)(O)O)nn3)[C@@H](O)[C@H]2O)c(=O)[nH]1 (stereo in doubt; 13c-(s)) [listing 2 of 2 here]	57	43	Ratio [3]: 6
O=c1ccn([C@@H]2O[C@H](COCc3cn(C(c4ccc(F)cc4)P(=O)(O)O)nn3)[C@@H](O)[C@H]2O)c(=O)[nH]1 (single isomer, unassigned)	44	–	–
